Measurements: ChEMBL document CHEMBL1932972, “ent-Kaurane diterpenoids from Croton tonkinensis stimulate osteoblast differentiation” (J Nat Prod, 2011)
Active and inactive are the calls of the source.

Tests used:
C2C12 [1] = test: Increase in ALP mRNA expression in mouse C2C12 cells by RT-PCR analysis; assay type: functional, cell-based
Outline: (§1)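 C2C12 cells (DMEM, 20% FBS, 37 °C, 5% CO2) treated at 1, 5, 10 μM, with BMP2 as comparator. Total RNA extracted with TRIzol. cDNA made from 1 μg RNA using random primers. Semiquantitative RT-PCR for ALP and collagen type 1α with GAPDH reference, 28−30 cycles (94 °C 30 s, primer-specific annealing 30 s, 72 °C 30 s).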

C2C12 [2] = test: Induction of osteogenesis in mouse C2C12 cells assessed as increase in osteoblast differentiation-associated ALP level at 10 uM after 2 days in presence of 5 ng/mL BMP2
C2C12 [3] = test: Increase in collagen type 1 alpha mRNA expression in mouse C2C12 cells by RT-PCR analysis; assay type: functional, cell-based; outline: as §1
C2C12 [4] = test: Induction of osteoblast differentiation in mouse C2C12 cells assessed as increase in ALP promoter activity at 10 uM measured 48 hrs by luciferase reporter gene analysis; assay type: functional, cell-based
Outline: (§2)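 C2C12 cells seeded and grown 24 h, then transiently transfected (Ca3PO4 or Lipofectamine Plus) with ALP-, OC-, BSP- or OSE-luciferase reporter plus pCMV β-gal to normalise transfection efficiency. Treated at 10 μM. Luciferase read from cell lysates 48 h post-transfection; three independent experiments.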

C2C12 [5] = test: Induction of osteoblast differentiation in mouse C2C12 cells assessed as increase in osteoclacin promoter activity at 10 uM measured 48 hrs by luciferase reporter gene analysis; assay type: functional, cell-based; outline: as §2
C2C12 [6] = test: Induction of osteoblast differentiation in mouse C2C12 cells assessed as increase in of bone sialoprotein promoter activity at 10 uM measured 48 hrs by luciferase reporter gene analysis; assay type: functional, cell-based; outline: as §2
C2C12 [7] = test: Induction of osteoblast differentiation in mouse C2C12 cells assessed as increase in OSE promoter activity at 10 uM measured 48 hrs by luciferase reporter gene analysis; assay type: functional, cell-based; outline: as §2
C2C12 [8] = test: Induction of osteoblast differentiation in mouse C2C12 cells assessed as increase in ALP promoter activity measured 48 hrs by luciferase reporter gene analysis; assay type: functional, cell-based
Outline: (§3)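 ALP- or OC-luciferase reporter transfected into C2C12 cells with pCMV β-gal control (Ca3PO4 or Lipofectamine Plus), after 24 h growth post-seeding. Dose-response at 1, 5 and 10 μM. Lysate luciferase activity measured 48 h later; three independent experiments.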

C2C12 [9] = test: Induction of osteoblast differentiation in mouse C2C12 cells assessed as increase in osteoclacin promoter activity measured 48 hrs by luciferase reporter gene analysis; assay type: functional, cell-based; outline: as §3

Measured: Activity

C=C1C[C@@]23CC[C@@H]4[C@@](C)(COC(C)=O)CCC[C@@]4(C)[C@@H]2[C@H](O)C[C@@H]1C3
active: C2C12 [1] Dose-dependent effect | C2C12 [2] | C2C12 [3] Dose-dependent effect | C2C12 [4] | C2C12 [5] | C2C12 [6] | C2C12 [7] | C2C12 [8] Dose-dependent effect | C2C12 [9] Dose-dependent effect

C=C1C[C@@]23CC[C@@H]4[C@@](C)(COC(C)=O)CCC[C@@]4(C)[C@@H]2CC[C@@H]1[C@H]3O
active: C2C12 [1] Dose-dependent effect | C2C12 [2] | C2C12 [3] Dose-dependent effect | C2C12 [4] | C2C12 [5] | C2C12 [6] | C2C12 [7] | C2C12 [8] Dose-dependent effect | C2C12 [9] Dose-dependent effect

C=C1C[C@@]23CC[C@@H]4[C@@](C)(CO)CCC[C@@]4(C)[C@@H]2[C@@H](OC(C)=O)C[C@@H]1C3
active: C2C12 [1] Dose-dependent effect | C2C12 [2] | C2C12 [3] Dose-dependent effect | C2C12 [4] | C2C12 [5] | C2C12 [6] | C2C12 [7] | C2C12 [8] Dose-dependent effect | C2C12 [9] Dose-dependent effect

C=C1C[C@]23C[C@H]1CC[C@H]2[C@]1(C)CCC[C@](C)(COC(C)=O)[C@H]1C[C@H]3O
active: C2C12 [2] | C2C12 [4] | C2C12 [5] | C2C12 [6] | C2C12 [7] | C2C12 [8] Dose-dependent effect | C2C12 [9] Dose-dependent effect
